In the library only some 3.6% were active in any assay of this set; here they are far more common.
Yeast life ext: yeast lifespan extension. S. cerevisiae growth with nicotinamide, OD615; deaD strain in restrictive glucose medium. 0.68% of 130,000 active. inhibition of the nicotinamide effect, % at 10 µM;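 active = inhibition above a set limit, placed 3 SD over the median of all compounds, cut at about 26% in these data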
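Measured by: optical density (absorbance) at 615 nm; System: modified budding yeast, DeaD strain; Medium: restrictive CSMM-D dextrose medium; Timing: 4 h preincubation then 48 h treatment at 30 °C.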
Measles CPE: protection of cells from measles virus | Measles virus-infected cells, CPE protection, absorbance | protection (pct of control), % at 4 µM | 1.5% of 140,000 active | AID 841; in the data active = protection mostly above about 24%, no sharp cut-off; inactive = mostly below about 26%
BB579 growth dn: reduces growth of yeast BB579 in restrictive medium. S. cerevisiae BB579 growth, OD615, 48 h. inhibition, % at 10 µM. 0.51% of 140,000 active;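 active = inhibition above a set limit, 3 SD over the mean compound inhibition, cut at about 44% in these data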
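Assay system: S. cerevisiae DeaD strain BB579 yeast. Medium: CSMM-D restrictive synthetic medium containing dextrose (glucose). Times: 4 h cell preincubation, 48 h compound exposure, 30 °C humidified. Signal: OD615 turbidity measurement. Benchmarks: positive control amphotericin B 10 µg/mL.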
RAM inhibit: blocks the yeast RAM network; S. cerevisiae dse1pr::URA3 reporter, 5-FOA growth OD615, 2 d; analog-sensitive cbk1-as2 kinase mutant strain; inhibition, % at 50 µM; 1.8% of 190,000 active;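 active = inhibition above a set limit, 3 SD over mean compound inhibition, cut at about 8.4% in these data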;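 note: inhibition rescues growth on 5-FOA so higher OD means more RAM inhibition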
A number is an active result; . = inactive; / = not tested or not shown.

SMILES	Yeast life ext	Measles CPE	BB579 growth dn	RAM inhibit
Nc1cccc2c1C(=O)N(C(=O)c1cccc(S(=O)(=O)N3CCCCCC3)c1)C2=O	.	.	.	.
CCC(Oc1ccccc1)C(=O)NCc1ccc(S(N)(=O)=O)cc1 (configuration not stated)	.	.	.	.
Cc1nnc(SC(C)C(=O)Nc2ccc(S(=O)(=O)N3CCCCCC3)cc2)s1 (configuration not stated)	.	.	.	9.2
CCOc1ccc(C2=NNC(c3cccs3)=Nc3ccc(OCC)cc32)cc1	47	.	.	.
CCCCOc1ccc2c(C)cc(=O)oc2c1OCCCC	/	.	.	8.8
COc1cc(/C=N\NC(=O)CNC(=O)C2COc3ccccc3O2)ccc1O (configuration not stated)	.	30	.	.
CC(C)CC(C(=O)Nc1ccccc1)N1C(=O)C2C3C=CC(C3)C2C1=O (configuration not stated)	/	/	/	.
COc1ccc(C2C(C(=O)c3ccco3)=C(O)C(=O)N2c2nnc(C)s2)cc1 (configuration not stated)	/	/	/	.
O=C(NN=C1CCCCCCCCCCC1)c1ccccc1F	.	50	.	.
COc1ccc([C@H]2[C@H](C(=O)OC(C)(C)C)N3N=Cc4ccccc4C3C23C(=O)c2ccccc2C3=O)c(OC)c1 (some centres not stated)	.	.	.	9.3
N#CC(C#N)=Cc1cc2ccccc2nc1N1CCCCC1	35.8	.	.	.
COc1ccc(CC(=O)NNC(=O)c2cnccn2)cc1	.	.	.	.
O=C(CSc1ccccc1C(=O)O)NCc1ccc(Cl)cc1	.	40.4	.	.
O=C(CNC(=S)N(Cc1ccccc1)Cc1cccnc1)NC1CCCCC1	.	.	.	.
Cc1ccc(-n2c(C)cc(C3=NNC(=NC4CC4)SC3)c2C)cc1C	.	74.0	.	.
COc1ccc(/C=C/C(=O)C2C(=O)C=C(C)OC2=O)cc1O (configuration not stated)	44	.	.	.
CCN1/C(=C/c2ccc3cccc(C)c3[n+]2CC)Sc2ccccc21	.	.	95.9	.
CCOC(=O)N1CCN(C(=O)CSCC(=O)Nc2nc(-c3ccc(OC)cc3)cs2)CC1	.	.	.	.
CC(=O)N1CCN(C(=O)CSc2nc3c(cnn3-c3ccccc3)c(=O)[nH]2)CC1	.	.	.	.
Cc1ccc(C(=O)NNC(=S)NC(=O)c2ccc(Cl)cc2Cl)cc1	31.3	.	.	.
CCOc1cc(OCC)cc(C(=O)Nc2cccc(C(C)=O)c2)c1	.	.	.	.
CC(=O)Nc1ccc(NC(=O)CSc2nnc(-c3ccccc3)n2Cc2ccc3c(c2)OCO3)cc1	.	.	.	8.6
COc1ccccc1NC(=O)c1ccc(NC(=O)COC(=O)CC(NC(=O)c2ccccc2Cl)c2ccccc2)cc1 (configuration not stated)	.	.	.	.
CCOC(=O)C1=C(C)NC(=NC)SC1c1ccccc1 (configuration not stated)	/	/	/	.
CN(C)S(=O)(=O)N1CCCC(C(=O)c2ccc(-c3ccccc3)c(F)c2)C1 (configuration not stated)	/	/	/	.
SMILES	Yeast life ext	Measles CPE	BB579 growth dn	RAM inhibit
CCc1nnc(NC(=O)CSc2nnc(CNc3ccc(C)cc3)n2C)s1	/	/	/	.
Cc1ccc(OCCSCc2nnc(NC(=O)Nc3cccc(Cl)c3)s2)cc1	.	.	.	8.4
COc1cc(C)c(C)cc1S(=O)(=O)N1CCCCC1c1cccnc1 (configuration not stated)	.	51	.	.
O=C1NC(c2ccccn2)Nc2sc3c(c21)CCC3 (configuration not stated)	.	.	74.8	.
CC1(C)C(=O)OC(/C=C\c2cccc([N+](=O)[O-])c2)C(C)(C)C1=O (configuration not stated)	/	/	/	.
O=C(Nc1ccccc1)C1=C[C@@H](C2CCCCC2)C[C@@H](OCCCCO)O1	/	/	/	.
CC(C)OC(=O)c1c(F)c(F)c(N2CCOCC2)c(F)c1F	44	.	.	.
Cc1cccc(N=C2Sc3nc4c(C)c(C)ccc4cc3CN2CCN2CCOCC2)c1	.	30.8	99.3	.
CC12C(=O)N(c3cccc4cccnc34)C(=O)C1C1C=CC2C1 (configuration not stated)	.	.	45.7	.
Cc1ccc(NC(=O)c2ccc(-c3nn(C)c(=O)c4ccccc34)cc2)cc1	.	.	.	.
COc1ccc(CC2(CO)CCN(S(=O)(=O)c3sccc3C)CC2)cc1	/	/	/	.
Cc1cc(C)c(NC(=O)COC(=O)c2cccc3c2C(=O)c2ccccc2C3=O)c(C)c1	.	.	.	.
N#C/C(=C\c1ccc2c(c1)OCCO2)C(=O)NC1CCCCC1	.	.	.	.
CCCn1c(CNc2ccccc2O)nc2ccccc21	.	.	45	.
COc1ccc(CCNC(=O)c2cc(-c3ccccc3OC)on2)cc1OC	.	45	.	.
CC(c1ccccc1)N(CCC(c1ccccc1)C1CCOC(C)(C)C1)C(=O)c1ccco1 (configuration not stated)	.	.	.	.
COc1ccccc1NC(=O)c1ccc(NC(=O)COC(=O)C2CCCCC2)cc1	.	49	.	.
O=C(COc1ccccc1)NNC(=S)NC(=O)c1ccc(Cl)cc1Cl	/	.	88.3	.
CC(OC(=O)Cc1coc2ccc3ccccc3c12)C(=O)Nc1ncc(Cl)cc1Cl (configuration not stated)	.	.	.	.
COc1cc(/C=c2\s/c(=C\C(=O)C(C)(C)C)[nH]c2=O)cc(OC)c1OC	/	/	/	8.8
O=[N+]([O-])c1ccc(N(c2ccccc2)c2ccccc2)cc1	.	.	.	10.0
NC(=O)/C(=C\c1cccnc1)NC(=O)c1ccccc1	/	/	/	.
COC(=O)Cn1c(=NC(=O)c2cc(-c3cccs3)nc3ccccc23)sc2cc(S(N)(=O)=O)ccc21	.	.	.	.
O=C1CC(c2cccc(Cl)c2)CC(O)=C1C=Nc1cccc(Cl)c1 (configuration not stated)	29	.	.	.
Nc1c(C(=O)NCc2ccc3c(c2)OCO3)nnn1-c1ccc(OC(F)(F)F)cc1	.	53.9	.	.
SMILES	Yeast life ext	Measles CPE	BB579 growth dn	RAM inhibit
O=C(COc1ccc2oc(-c3ccco3)cc(=O)c2c1)N1CCCCC1	/	/	/	.
CCCCCn1c(SCC2CCCO2)nc2cc(C(=O)N3CCC(C(N)=O)CC3)ccc2c1=O (configuration not stated)	.	55.2	.	.
CC(=O)c1c(OC(=O)c2ccccc2)c2ccccc2n1C	.	.	.	8.4
Cc1cccc(NC(=O)Cn2cnc3c(oc4nc5c(cc43)COC(C)(C)C5)c2=O)c1	.	.	.	8.5
N#CCCN(C(=O)COc1ccc(C#N)cc1)c1ccc(F)cc1	/	/	/	.
O=C(Nc1ccc(OC(F)F)c(Cl)c1)Nc1ccc2c(c1)OCO2	.	41	.	.
O=C(N/N=C/c1c[nH]c2ccc(Br)cc12)c1ccncc1	.	29	.	.
O=C(O)C[C@@H](O)C(=O)O	.	.	.	.
COc1ccc(/C=C/C(=O)c2ccccc2)cc1COc1ccccc1F	.	.	.	10.0
CCCCCn1c(SCC(=O)CC(=O)OCC)nc2cc(C(=O)N3CCC(C(N)=O)CC3)ccc2c1=O	/	/	/	.
COc1ccc([N+](=O)[O-])cc1NC(=O)c1ccc(Br)s1	/	/	/	.
Cc1ccc(-n2cnc3cc(NCc4cccs4)ccc32)cc1	.	.	49.9	.
CC1=CC(=O)c2ccccc2C1=O	.	.	68	.
O=C(CSc1nc2cc(Cl)ccc2s1)c1cc2ccccc2o1	.	.	.	9.4
CN(C)C(CNS(=O)(=O)c1ccc(Cl)cc1)c1cccnc1 (configuration not stated)	.	.	.	.
